Calls of active or inactive are those of the source. No cut-off for these calls is given here.
Tests used:
[1] = molecular target: T1, HTH-type quorum-sensing regulator RhlR (Pseudomonas aeruginosa (strain ATCC 15692 / PAO1 / 1C / PRS 101 / LMG12228)) (UniProt P54292); assay: Antagonist activity at RhlR in Pseudomonas aeruginosa assessed as rhamnolipid production at 100 uM incubated for 24 hrs by Orcinol staining based assay relative to control; parameters: scale not given: the % may be the effect or the level left
T1 sequence (whole entry): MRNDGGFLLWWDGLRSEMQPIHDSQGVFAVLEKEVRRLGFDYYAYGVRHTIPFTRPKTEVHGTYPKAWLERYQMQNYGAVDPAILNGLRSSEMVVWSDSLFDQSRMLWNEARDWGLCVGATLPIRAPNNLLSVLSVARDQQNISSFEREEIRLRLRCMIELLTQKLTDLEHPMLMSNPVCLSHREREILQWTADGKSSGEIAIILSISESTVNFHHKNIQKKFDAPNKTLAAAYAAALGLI

[2] = molecular target: T1, HTH-type quorum-sensing regulator RhlR (Pseudomonas aeruginosa (strain ATCC 15692 / PAO1 / 1C / PRS 101 / LMG12228)); assay: Agonist activity at Pseudomonas aeruginosa RhlR expressed in Escherichia coli DH5alpha assessed as relative protein activity at 1000 uM incubated for 1.5 hrs by luminescence reporter gene assay relative to control
[3] = system: Pseudomonas aeruginosa; assay: Antibacterial activity against Pseudomonas aeruginosa assessed as bacterial growth at 10 uM incubated for 24 hrs relative to control; assay type: functional
Method in brief: (§1)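 P. aeruginosa overnight culture (OD595 1.0) diluted 1:20 in AB medium (pH 7.5, 1% glucose, casamino acids, arginine) with compound, in borosilicate bottles, 37 °C for 24 h without shaking. Growth taken as OD595 of the suspended culture. Attached cells washed twice with PBS, stained with 0.1% crystal violet for 10 min, dye eluted in ethanol and read at 545 nm.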

[4] = molecular target: T1, HTH-type quorum-sensing regulator RhlR (Pseudomonas aeruginosa (strain ATCC 15692 / PAO1 / 1C / PRS 101 / LMG12228)); assay: Modulation of RhlR in Pseudomonas aeruginosa assessed as biofilm formation at 100 uM incubated for 24 hrs under static condition by crystal violet staining based assay relative to control
[5] = molecular target: T1, HTH-type quorum-sensing regulator RhlR (Pseudomonas aeruginosa (strain ATCC 15692 / PAO1 / 1C / PRS 101 / LMG12228)); assay: Agonist activity at Pseudomonas aeruginosa RhlR expressed in Escherichia coli DH5alpha assessed as relative protein activity at 100 uM incubated for 1.5 hrs by luminescence reporter gene assay relative to control
[6] = molecular target: T1, HTH-type quorum-sensing regulator RhlR (Pseudomonas aeruginosa (strain ATCC 15692 / PAO1 / 1C / PRS 101 / LMG12228)); assay: Modulation of RhlR in Pseudomonas aeruginosa assessed as biofilm formation at 10 uM incubated for 24 hrs under static condition by crystal violet staining based assay relative to control
[7] = molecular target: T1, HTH-type quorum-sensing regulator RhlR (Pseudomonas aeruginosa (strain ATCC 15692 / PAO1 / 1C / PRS 101 / LMG12228)); assay: Antagonist activity at RhlR in Pseudomonas aeruginosa assessed as rhamnolipid production at 10 uM incubated for 24 hrs by Orcinol staining based assay relative to control; parameters: scale not given: the % may be the effect or the level left
[8] = molecular target: T1, HTH-type quorum-sensing regulator RhlR (Pseudomonas aeruginosa (strain ATCC 15692 / PAO1 / 1C / PRS 101 / LMG12228)); assay: Antagonist activity at Pseudomonas aeruginosa RhlR expressed in Escherichia coli DH5alpha assessed as relative protein activity at 100 uM incubated for 1.5 hrs in presence of N-butyryl-L-homoserine lactone by luminescence reporter gene assay relative to control; parameters: scale not given: the % may be the effect or the level left
Method in brief: (§2)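 E. coli DH5α sdiA mutant carrying RhlR and rhlA::lacZ plasmids, at OD595 0.3 in LB. Compound given with BHL (10 µM per footnote) and 0.4% arabinose, 37 °C for 1.5 h.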

[9] = system: Pseudomonas aeruginosa; assay: Antibacterial activity against Pseudomonas aeruginosa assessed as bacterial growth at 100 uM incubated for 24 hrs relative to control; assay type: functional; method in brief: as §1
[10] = molecular target: T1, HTH-type quorum-sensing regulator RhlR (Pseudomonas aeruginosa (strain ATCC 15692 / PAO1 / 1C / PRS 101 / LMG12228)); assay: Antagonist activity at Pseudomonas aeruginosa RhlR expressed in Escherichia coli DH5alpha assessed as relative protein activity at 10 uM incubated for 1.5 hrs in presence of N-butyryl-L-homoserine lactone by luminescence reporter gene assay relative to control; parameters: scale not given: the % may be the effect or the level left; method in brief: as §2
[11] = molecular target: T2, Transcriptional regulator MvfR (Pseudomonas aeruginosa PA14) (UniProt A0A072ZLE6); assay: Antagonist activity at Pseudomonas aeruginosa PqsR expressed in Escherichia coli DH5alpha at 0.1 to 10 uM incubated for 1.5 hrs by luminescence reporter gene assay
T2 sequence (whole entry): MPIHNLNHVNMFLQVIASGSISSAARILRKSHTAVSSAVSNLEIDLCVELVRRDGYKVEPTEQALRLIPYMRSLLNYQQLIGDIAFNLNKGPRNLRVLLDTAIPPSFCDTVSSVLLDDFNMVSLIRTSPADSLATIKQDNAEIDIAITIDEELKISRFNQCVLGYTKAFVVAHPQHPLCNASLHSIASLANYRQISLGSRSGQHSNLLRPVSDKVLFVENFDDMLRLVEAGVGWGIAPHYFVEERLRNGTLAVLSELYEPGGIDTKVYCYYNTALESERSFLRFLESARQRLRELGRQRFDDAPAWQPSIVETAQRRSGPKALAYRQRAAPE

[12] = system: Pseudomonas aeruginosa; assay: Downregulation of rhlA expression in biofilm of Pseudomonas aeruginosa at 10 uM after 24 hrs by RT-qPCR analysis relative to control; assay type: functional
Method in brief: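 P. aeruginosa (OD595 1.0) diluted 1:20 in AB medium with compound in borosilicate bottles, 37 °C for 24 h. Total RNA extracted from biofilm cells and run by SYBR RT-qPCR with QS-gene primers. Cycling: 95 °C 10 s, then 40 cycles of 95 °C 10 s and 60 °C 10 s.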

[13] = molecular target: T2, Transcriptional regulator MvfR (Pseudomonas aeruginosa PA14); assay: Agonist activity at Pseudomonas aeruginosa PqsR expressed in Escherichia coli DH5alpha at 0.1 to 10 uM incubated for 1.5 hrs by luminescence reporter gene assay
[14] = molecular target: T1, HTH-type quorum-sensing regulator RhlR (Pseudomonas aeruginosa (strain ATCC 15692 / PAO1 / 1C / PRS 101 / LMG12228)); assay: Modulation of RhlR in Pseudomonas aeruginosa assessed as reduction in biofilm formation at 10 uM incubated for 48 hrs under dynamic condition by measuring biofilm volume by 4',6-diamidino-2-phenylindole staining based confocal laser scanning microscopy
Method in brief: (§3)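 Drip-flow reactor with glass slides, fed continuously at 0.3 mL/min with AB medium containing 5% P. aeruginosa (OD595 1.0) plus compound, 37 °C for 48 h. Unattached cells removed with PBS. Volume and thickness obtained with Comstat2.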

[15] = molecular target: T3, Transcriptional activator protein LasR (Pseudomonas aeruginosa (strain ATCC 15692 / PAO1 / 1C / PRS 101 / LMG12228)) (UniProt P25084); assay: Agonist activity at Pseudomonas aeruginosa LasR expressed in Escherichia coli DH5alpha at 0.1 to 10 uM incubated for 1.5 hrs by luminescence reporter gene assay
T3 sequence (whole entry): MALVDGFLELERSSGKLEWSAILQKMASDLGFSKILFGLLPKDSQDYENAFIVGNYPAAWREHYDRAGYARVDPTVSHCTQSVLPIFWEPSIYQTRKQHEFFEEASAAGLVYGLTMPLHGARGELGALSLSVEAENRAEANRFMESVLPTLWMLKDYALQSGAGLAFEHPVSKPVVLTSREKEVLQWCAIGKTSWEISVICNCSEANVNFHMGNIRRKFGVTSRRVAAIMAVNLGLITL

[16] = molecular target: T1, HTH-type quorum-sensing regulator RhlR (Pseudomonas aeruginosa (strain ATCC 15692 / PAO1 / 1C / PRS 101 / LMG12228)); assay: Modulation of RhlR in Pseudomonas aeruginosa assessed as reduction in biofilm formation at 10 uM incubated for 48 hrs under dynamic condition by measuring biofilm thickness by 4',6-diamidino-2-phenylindole staining based confocal laser scanning microscopy; method in brief: as §3

Row | Activity [1] | Activity [2] | Activity [4] | Activity [5] | Activity [6] | Activity [7] | Activity [8] | Activity [10] | Activity [11] | Activity [13] | Activity [14] | Activity [15] | Activity [16] | SMILES | Activity [3] | Activity [9] | Activity [12]
1 | 49% | 5% | 60% | 3% | 73% | 73% | 32% | 45% |  |  |  |  |  | CCCC(O)C#Cc1ccc(F)c(F)c1 (racemic) | 100% | 104% | 
2 | 45% | 37% | 69% | 4% | 84% | 58% | 54% | 74% | inactive | inactive | 14.4 um3/um2 | inactive | 20.2 µm | CCCC(=O)NC1CCCC1 | 95% | 98% | 65 - 79%
3 | 52% | 5% | 64% | 3% | 79% | 59% | 38% | 59% |  |  |  |  |  | CCC[C@H](O)C#Cc1ccc(F)c(F)c1 | 98% | 99% | 

From ChEMBL document CHEMBL4619802, “Discovery and Characterization of Pure RhlR Antagonists against Pseudomonas aeruginosa Infections” (J Med Chem, 2020)
